Assay results reported in PMC9998565 (Clinical Pharmacokinetics, 2023).
Each block holds one compound with its values, some of them ahead of it.

Tests used:
[1] = tested on: healthy white male volunteers; test: Hemodynamic profile; assay type: in vivo, human
Summary of the method: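 Healthy men took test compound 10 mg or placebo once daily for 16 days, with a second test compound (25, 50, 100 mg) ~2 h later on days 13–15. After 15 min supine, seated then standing (2 min) SBP, DBP and HR were taken from 1.25 to ~5 h post-dose on days 0 and 12–15. Baseline was the mean of four seated pre-co-dose values. ANCOVA was run per dose; standing data were descriptive.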

healthy subjects = settings: cited from earlier work
[2] = tested on: healthy white male volunteers; test: Safety and tolerability; assay type: in vivo, human
Summary of the method: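 Safety covered AEs, coded by MedDRA 19.0; an AE counted as treatment-emergent if it began or worsened from first dose to 30 days post-treatment, and investigators judged relatedness. Fasting haematology, chemistry, coagulation and urinalysis were collected at screening, pre-dose days 0 and 12–15, day 16 and follow-up. Vital signs and ECGs were taken after 15 min supine rest, pre-dose and 5.5 h post-dose (day 12 pre-dose only). All dosed subjects were included.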

[3] = Vericiguat pharmacokinetics in plasma; assay type: in vivo, human
Summary of the method: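 Test compound was 10 mg once daily after breakfast. Lithium-heparin plasma was sampled pre-dose and at 0.5–15 h on days 12–15, plus 24 h on day 16. A labelled internal standard was added, then automated acetonitrile/ammonium acetate/formic acid precipitation and validated LC. QC accuracy was 93.88–101.33% and CV 1.24–2.58%; storage was −20 °C, analysis within 36 days. Log AUC(0–24) and Cmax were analysed by ANOVA (administration, subject).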

[4] = cited from earlier work
[5] = tested on: patients with HF with reduced ejection fraction; settings: vericiguat 10 mg once daily; cited from earlier work
[6] = tested on: patients with pulmonary arterial hypertension; settings: 12 weeks, riociguat 1.0–2.5 mg with sildenafil 20 mg three times daily; cited from earlier work
[7] = Sildenafil pharmacokinetics in plasma; assay type: in vivo, human
Summary of the method: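 For the co-administered compound, plasma (EDTA K3) was drawn 3, 4, 6, 8, 12 and 24 h after test compound/placebo on days 13–15, with dosing at 2 h. Processing used a deuterated internal standard and methyl tert-butyl ether liquid-liquid extraction, then a validated LC assay. Samples were stored at −20 °C and analysed within 38 days. Log AUC(0–22) and Cmax went through ANOVA per dose; the test/placebo ratio was given with 90% CIs.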

[8] = ANCOVA, day 14, both groups + sildenafil 50 mg
[9] = during treatment with sildenafil, days 13–15
[10] = whole study, both groups also received sildenafil on days 13–15

Structure (SMILES): COC(=O)Nc1c(N)nc(-c2nn(Cc3ccccc3F)c3ncc(F)cc23)nc1N [Vericiguat]
- Change in seated HR, LS mean difference ‘vericiguat-placebo’ ([1]; ANCOVA, day 13, both groups + sildenafil 25 mg): 0.96 bpm
- Change in seated HR, LS mean difference ‘vericiguat-placebo’ [1, 8]: 0.81 bpm
- Change in seated SBP, LS mean difference ‘vericiguat-placebo’ [1, 8]: 1.36 mmHg
- Change in seated HR, LS mean difference ‘vericiguat-placebo’ ([1]; ANCOVA, day 15, both groups + sildenafil 100 mg): 1.38 bpm
- Maximum SBP when seated or standing ([1]; day 0): 143 mmHg
- Minimum SBP when standing ([1]; day 0): 97 mmHg
- Standing HR ([1]; day 0): 54–108 bpm
- Maximum SBP when seated or standing ([1]; day 12): 141 mmHg
- Minimum SBP when standing ([1]; day 12): 93 mmHg
- Standing HR ([1]; day 12): 53–102 bpm
- Range of standing HR values ([1]; day 13, with sildenafil 25 mg): 54–114 bpm
- Range of standing HR values ([1]; day 14, with sildenafil 50 mg): 54–119 bpm
- Range of standing HR values ([1]; day 15, with sildenafil 100 mg): 53–127 bpm
- Minimum standing SBP ([1]; days 13–15, with sildenafil): 81–91 mmHg
- Increases in HR (healthy subjects; healthy subjects, vericiguat 5–15 mg over several days): 4–10 bpm
- TEAEs of mild intensity ([2]; by treatment group, whole study): 81.3%
- Subjects with dyspepsia (TEAE) ([2]; days 0–12, vericiguat group): 25.0%
- Subjects with gastrointestinal disorders (TEAE) ([2]; days 0–12, vericiguat group): 31.3%
- Subjects with head discomfort (TEAE) [2, 9]: up to 13.3%
- Subjects with headache (TEAE) [2, 9]: up to 21.4%
- Effects on ECG parameters, including the QT interval ([2]; in vivo): no relevant effects
- Subjects reporting at least one TEAE [2, 10]: All subjects
- Subjects with at least one sildenafil-related TEAE [2, 10]: 87.5%
- Subjects with at least one vericiguat-related TEAE [2, 10]: 62.5%
- Effect of co-administration of sildenafil on vericiguat pharmacokinetics ([3]; sildenafil 25–100 mg): did not affect
- Time at which vericiguat Cmax values were reached post-administration ([3]; vericiguat 10 mg once daily, days 12–15): about 3 h
- Half-life [4]: 20 to 30 h
- Onset (time after intake) ([4]; intake with food as recommended): ~ 4 h
- Time to achieve maximum plasma concentration (Cmax) ([4]; steady state, after intake): approximately 4 h
- Composite endpoint of death from cardiovascular causes or hospitalization for HF, hazard ratio [5]: 0.90

Structure (SMILES): COC(=O)N(C)c1c(N)nc(-c2nn(Cc3ccccc3F)c3ncccc23)nc1N [riociguat]
- Standing SBP after dosing lower than with placebo [6]: approximately 10 mmHg
- Cmax at (time after intake) [4]: 1 to 1.5 h
- Half-life [4]: 7 to 12 h

- Increase in sildenafil AUC(0–22), vericiguat group compared with placebo group ([7]; across sildenafil 25–100 mg): 13–22%
- Increase in sildenafil Cmax, vericiguat group compared with placebo group ([7]; across sildenafil 25–100 mg): 14–20%
- Increase in sildenafil AUC(0–22) with co-administration of vericiguat ([7]; sildenafil 25 mg): 22.4%
- Increase in sildenafil Cmax with co-administration of vericiguat ([7]; sildenafil 25 mg): 14.2%
- Increase in sildenafil AUC(0–22) with co-administration of vericiguat ([7]; sildenafil 50 mg): 17.1%
- Increase in sildenafil Cmax with co-administration of vericiguat ([7]; sildenafil 50 mg): 20.4%
- Increase in sildenafil AUC(0–22) with co-administration of vericiguat ([7]; sildenafil 100 mg): 13.0%
- Increase in sildenafil Cmax with co-administration of vericiguat ([7]; sildenafil 100 mg): 17.1%
- Time required to achieve the geometric mean Cmax of sildenafil ([7]; sildenafil 100 mg, day 15, co-administered with vericiguat): 2 h
- Time required to achieve the geometric mean Cmax of sildenafil ([7]; sildenafil 100 mg, day 15, with placebo): 1 h
- Increase in sildenafil exposure when co-administered with vericiguat ([7]; sildenafil 25–100 mg): ≤ 22%
Structure (SMILES): CCCc1nn(C)c2c(=O)[nH]c(-c3cc(S(=O)(=O)N4CCN(C)CC4)ccc3OCC)nc12 [Sildenafil]
- Dose dependency of BP-reducing effect ([1]; 25, 50, 100 mg, placebo group): no clear dose dependency
- Mean decreases from baseline in BP ([1]; after single doses of sildenafil on days 13–15, placebo group): ≤ 5.3 mmHg
- Mean maximum decreases in BP ([1]; days 13–15, placebo group): ≤ 11.0 mmHg
- Mean maximum decrease in DBP (healthy subjects; healthy volunteers): 5.3 mmHg
- Mean maximum decrease in SBP (healthy subjects; healthy volunteers): 8.3 mmHg
- Terminal half-life [4]: about 4 h
- Time to achieve Cmax [4]: 1 to 2 h
